Measured values as given in ChEMBL document CHEMBL3120066, “Discovery of a novel class of potent HCV NS4B inhibitors: SAR studies on piperazinone derivatives” (J Med Chem, 2014).
≈ marks a conversion by molar mass, not a printed value. Values belong to the compound of their own block, whether it stands above or below them. Calls of active or inactive are those of the source. The rule behind the calls is not given here.

Key:
Hepatitis C virus [1] = test: Antiviral activity against HCV2 assessed as inhibition of viral replication; assay type: functional, organism-based; conditions: Hepacivirus hominis; type 2
Cytochrome P450 3A4 = Cytochrome P450 3A4 (Homo sapiens, UniProt P08684); test: Inhibition of CYP3A4 (unknown origin) up to 10 uM; assay type: ADME
Cytochrome P450 2D6 = Cytochrome P450 2D6 (Homo sapiens, UniProt P10635); test: Inhibition of CYP2D6 (unknown origin) up to 10 uM; assay type: ADME
Cytochrome P450 2C9 = Cytochrome P450 2C9 (Homo sapiens, UniProt P11712); test: Inhibition of CYP2C9 (unknown origin) up to 10 uM; assay type: ADME
Cytochrome P450 1A2 = biological target: T1, Cytochrome P450 1A2 (Homo sapiens, UniProt P05177); test: Inhibition of CYP1A2 (unknown origin) up to 10 uM; assay type: ADME
T1 sequence (P05177 whole entry): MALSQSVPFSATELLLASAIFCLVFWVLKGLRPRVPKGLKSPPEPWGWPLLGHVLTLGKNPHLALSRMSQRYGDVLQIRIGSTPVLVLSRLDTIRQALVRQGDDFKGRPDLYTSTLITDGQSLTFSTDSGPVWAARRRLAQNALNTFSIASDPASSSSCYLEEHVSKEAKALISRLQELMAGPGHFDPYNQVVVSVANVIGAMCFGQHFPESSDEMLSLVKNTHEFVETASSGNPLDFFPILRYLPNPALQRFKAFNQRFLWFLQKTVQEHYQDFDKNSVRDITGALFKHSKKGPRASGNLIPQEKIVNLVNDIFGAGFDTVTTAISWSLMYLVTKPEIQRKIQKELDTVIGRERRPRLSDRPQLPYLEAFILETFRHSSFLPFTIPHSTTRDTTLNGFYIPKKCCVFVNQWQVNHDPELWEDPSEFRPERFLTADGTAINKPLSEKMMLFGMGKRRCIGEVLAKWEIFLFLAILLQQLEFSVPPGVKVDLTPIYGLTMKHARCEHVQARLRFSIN

[2] = Solubility of the compound at pH 4; assay type: physicochemical; conditions: buffer
[3] = Solubility of the compound at pH 7.4; assay type: physicochemical; conditions: buffer
[4] = Half life in human liver microsomes; assay type: ADME
Hepatitis C virus [5] = test: Antiviral activity against HCV1a infected in clone A and ET-lunet cells assessed as inhibition of viral replication after 4 days by RT-PCR analysis; assay type: functional, organism-based, Hepacivirus hominis; conditions: subtype 1a, 96 h
How it was run: (§1)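 Run in HCV genotype 1a and 1b replicon cells; each reported value is the mean of n = 2 independent determinations.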

Hepatitis C virus [6] = test: Antiviral activity against HCV1b infected in clone A and ET-lunet cells assessed as inhibition of viral replication after 4 days by RT-PCR analysis; assay type: functional, organism-based, Hepacivirus hominis; conditions: genotype 1b, 96 h; how it was run: as §1
[7] = Cytotoxicity against human CEM cells after 8 days by MTS assay; assay type: cell-based; conditions: CEM cells (CCRF-CEM)
[8] = Cytotoxicity against human BxPC3 cells after 8 days by MTS assay; assay type: cell-based, BXPC-3
[9] = Cytotoxicity against human HepG2 cells after 8 days by MTS assay; assay type: cell-based
[10] = Cytotoxicity against human HuH7 cells after 8 days by MTS assay; assay type: cell-based, Huh-7
Hepatitis C virus [11] = test: Antiviral activity against HCV1a infected in clone A and ET-lunet cells assessed as inhibition of viral replication up to 20 uM after 4 days by RT-PCR analysis; assay type: functional, organism-based; conditions: Hepacivirus hominis, subtype 1a
Hepatitis C virus [12] = test: Antiviral activity against HCV1b infected in clone A and ET-lunet cells assessed as inhibition of viral replication up to 20 uM after 4 days by RT-PCR analysis; assay type: functional, organism-based; conditions: Hepacivirus hominis, genotype 1b

Cytochrome P450 3A4, sequence (P08684 whole entry): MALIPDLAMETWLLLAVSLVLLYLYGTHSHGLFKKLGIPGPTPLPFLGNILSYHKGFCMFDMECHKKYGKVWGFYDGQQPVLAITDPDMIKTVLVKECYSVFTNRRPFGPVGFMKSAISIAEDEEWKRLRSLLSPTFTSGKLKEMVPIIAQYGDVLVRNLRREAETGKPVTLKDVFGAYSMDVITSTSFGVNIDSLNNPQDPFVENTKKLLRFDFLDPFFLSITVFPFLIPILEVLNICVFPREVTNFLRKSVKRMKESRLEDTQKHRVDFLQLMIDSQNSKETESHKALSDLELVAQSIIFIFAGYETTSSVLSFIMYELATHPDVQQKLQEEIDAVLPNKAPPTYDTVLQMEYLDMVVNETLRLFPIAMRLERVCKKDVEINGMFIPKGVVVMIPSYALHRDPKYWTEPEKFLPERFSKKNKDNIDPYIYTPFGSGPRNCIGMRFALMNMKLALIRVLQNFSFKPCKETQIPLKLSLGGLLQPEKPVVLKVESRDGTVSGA
Cytochrome P450 2C9, sequence (P11712 whole entry): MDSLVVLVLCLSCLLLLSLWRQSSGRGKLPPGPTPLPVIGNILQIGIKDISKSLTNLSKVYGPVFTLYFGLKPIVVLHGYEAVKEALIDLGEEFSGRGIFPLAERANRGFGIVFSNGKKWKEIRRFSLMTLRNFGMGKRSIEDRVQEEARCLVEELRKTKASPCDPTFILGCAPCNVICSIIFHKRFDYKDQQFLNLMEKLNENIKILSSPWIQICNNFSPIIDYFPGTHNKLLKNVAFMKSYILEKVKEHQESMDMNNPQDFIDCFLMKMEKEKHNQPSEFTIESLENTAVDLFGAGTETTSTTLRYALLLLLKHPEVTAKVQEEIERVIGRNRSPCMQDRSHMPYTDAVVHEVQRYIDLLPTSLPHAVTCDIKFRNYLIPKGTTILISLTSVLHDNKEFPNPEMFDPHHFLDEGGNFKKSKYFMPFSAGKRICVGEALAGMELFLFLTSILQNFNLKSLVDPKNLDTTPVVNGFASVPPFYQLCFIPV
Cytochrome P450 2D6, sequence (P10635 whole entry): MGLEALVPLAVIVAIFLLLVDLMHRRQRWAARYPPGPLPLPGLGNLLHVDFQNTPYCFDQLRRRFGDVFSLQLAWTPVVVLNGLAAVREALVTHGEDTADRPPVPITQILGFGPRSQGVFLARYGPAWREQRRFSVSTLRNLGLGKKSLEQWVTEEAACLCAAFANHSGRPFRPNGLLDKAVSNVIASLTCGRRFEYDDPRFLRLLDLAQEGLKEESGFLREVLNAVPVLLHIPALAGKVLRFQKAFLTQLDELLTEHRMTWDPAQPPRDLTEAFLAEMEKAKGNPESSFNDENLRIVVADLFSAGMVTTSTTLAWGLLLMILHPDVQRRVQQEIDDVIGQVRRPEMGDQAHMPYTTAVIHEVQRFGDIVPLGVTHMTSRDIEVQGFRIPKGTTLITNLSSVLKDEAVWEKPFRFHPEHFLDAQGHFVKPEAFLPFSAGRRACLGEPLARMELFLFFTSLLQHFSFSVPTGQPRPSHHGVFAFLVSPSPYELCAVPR

- inhibition (INH) (Cytochrome P450 3A4): Not Active
- inhibition (INH) (Cytochrome P450 2D6): Not Active
- inhibition (INH) (Cytochrome P450 2C9): Not Active
- inhibition (INH) (Cytochrome P450 1A2): Not Active
- solubility [2]: 147 µg/mL (≈ 356 µM)
- solubility [3]: 151 µg/mL (≈ 366 µM)
- half-life [4]: 40 min
- EC90 (Hepatitis C virus [5]): 16 nM
- EC90 (Hepatitis C virus [6]): 70 nM
SMILES: CC(C)C[C@H]1C(=O)N[C@@H](c2cnco2)CN1C(=O)c1cc(-c2ccc(F)cc2)on1
- inhibition (Hepatitis C virus [1]): inactive

- inhibition (INH) (Cytochrome P450 3A4): Not Active
- inhibition (INH) (Cytochrome P450 2D6): Not Active
- inhibition (INH) (Cytochrome P450 2C9): Not Active
- inhibition (INH) (Cytochrome P450 1A2): Not Active
- solubility [2]: 0.2 µg/mL (≈ 0.468 µM)
- solubility [3]: 0.2 µg/mL (≈ 0.468 µM)
- half-life [4]: 120 min
- EC90 (Hepatitis C virus [5]): 22 nM
- EC90 (Hepatitis C virus [6]): 6 nM
SMILES: CC(C)C[C@H]1C(=O)N[C@@H](c2cccs2)CN1C(=O)c1cc(-c2ccc(F)cc2)on1
- inhibition (Hepatitis C virus [1]): inactive

- EC50 (Hepatitis C virus [5]): 560 nM
- EC50 (Hepatitis C virus [6]): 310 nM
SMILES: O=C(NCc1cccs1)c1cc2nc(-c3ccco3)cc(C(F)(F)Cl)n2n1 [ANGUIZOLE]

- EC90 (Hepatitis C virus [5]): 1000 nM
- EC90 (Hepatitis C virus [6]): 800 nM
SMILES: CC(C)C[C@H]1CN(C(=O)[C@@H]2C[C@H]2c2ccccc2)[C@@H](CC(C)C)C(=O)N1
- CC50 at 192 h [7]: 40000 nM
- CC50 at 192 h [8]: 40000 nM
- CC50 at 192 h [9]: 40000 nM
- CC50 at 192 h [10]: 40000 nM

- half-life [4]: 54 min
- EC90 (Hepatitis C virus [6]): 60 nM
SMILES: CC(C)C[C@H]1C(=O)N[C@@H](c2ccccc2)CN1C(=O)c1cc(-c2ccc(F)cc2)on1

- half-life [4]: 17 min
- EC90 (Hepatitis C virus [6]): 60 nM
SMILES: C/C=C/[C@H]1CN(C(=O)c2cc(-c3ccc(F)cc3)on2)[C@@H](CC(C)C)C(=O)N1

- EC90 (Hepatitis C virus [5]): > 10000 nM
- EC90 (Hepatitis C virus [6]): > 10000 nM
SMILES: CC(C)C[C@H]1CN(C(=O)[C@H]2C[C@@H]2c2ccccc2)[C@@H](CC(C)C)C(=O)N1
- inhibition (Hepatitis C virus [11]): inactive
- inhibition (Hepatitis C virus [12]): inactive

- half-life [4]: 29 min
- EC90 (Hepatitis C virus [6]): 90 nM
SMILES: CC(C)C[C@H]1C(=O)N[C@@H](C2CCCC2)CN1C(=O)c1cc(-c2ccc(F)cc2)on1

- EC90 (Hepatitis C virus [6]): > 10000 nM
SMILES: CC(C)C[C@H]1CN(C(=O)/C=C/c2ccc(S(C)(=O)=O)cc2)[C@@H](CC(C)C)C(=O)N1

- EC90 (Hepatitis C virus [6]): > 10000 nM
SMILES: CC(C)C[C@H]1CN(C(=O)/C=C/c2ccc(N(C)C)cc2)[C@@H](CC(C)C)C(=O)N1

- EC90 (Hepatitis C virus [6]): 1500 nM
SMILES: CC(C)C[C@H]1CN(C(=O)/C=C/c2ccc(F)cc2F)[C@@H](CC(C)C)C(=O)N1

- EC90 (Hepatitis C virus [6]): > 10000 nM
SMILES: CC(C)C[C@H]1CN(C(=O)c2cc(-c3ccc(N(C)C)cc3)on2)[C@@H](CC(C)C)C(=O)N1

- EC90 (Hepatitis C virus [6]): > 10000 nM
SMILES: CC(C)C[C@H]1C(=O)N[C@@H](CO)CN1C(=O)c1cc(-c2ccc(F)cc2)on1

- EC90 (Hepatitis C virus [6]): 1100 nM
SMILES: CC(C)C[C@H]1C(=O)N[C@@H](C2CC2)CN1C(=O)c1cc(-c2ccc(F)cc2)on1

- EC90 (Hepatitis C virus [6]): 1500 nM
SMILES: CC(C)C[C@H]1CN(C(=O)/C=C/c2ccc(F)c(F)c2)[C@@H](CC(C)C)C(=O)N1

- EC90 (Hepatitis C virus [6]): 63 nM
SMILES: CC(C)C[C@H]1C(=O)N[C@@H](c2cc[nH]c2)CN1C(=O)c1cc(-c2ccc(F)cc2)on1

- EC90 (Hepatitis C virus [6]): 870 nM
SMILES: CC(C)C[C@H]1C(=O)N[C@@H](C2CCSCC2)CN1C(=O)c1cc(-c2ccc(F)cc2)on1

- EC90 (Hepatitis C virus [6]): > 10000 nM
SMILES: COC(=O)c1ccc(/C=C/C(=O)N2C[C@H](CC(C)C)NC(=O)[C@@H]2CC(C)C)cc1

- EC90 (Hepatitis C virus [6]): 100 nM
SMILES: CC(C)C[C@H]1C(=O)N[C@@H](c2ccccc2F)CN1C(=O)c1cc(-c2ccc(F)cc2)on1

- EC90 (Hepatitis C virus [6]): > 10000 nM
SMILES: CC(C)C[C@H]1CN(C(=O)C2CC2)[C@@H](CC(C)C)C(=O)N1
